Columns and labels:
Estrogen receptor beta [1] = target: T1, Estrogen receptor beta (Homo sapiens, UniProt Q92731); test: Binding affinity to ERbeta assessed as inhibition of fluorescein-labeled nuclear receptor domain of steroid receptor coactivator 3 by TR-FRET assay
Estrogen receptor [2] = target: T2, Estrogen receptor (Homo sapiens, UniProt P03372); test: Antagonist activity at ERalpha in human HEC1 cells assessed as inhibition of estrogen-induced transcriptional activity after 24 hrs by reporter gene assay; assay type: functional, cell-based, HEC-1
T2 sequence (P03372 whole entry): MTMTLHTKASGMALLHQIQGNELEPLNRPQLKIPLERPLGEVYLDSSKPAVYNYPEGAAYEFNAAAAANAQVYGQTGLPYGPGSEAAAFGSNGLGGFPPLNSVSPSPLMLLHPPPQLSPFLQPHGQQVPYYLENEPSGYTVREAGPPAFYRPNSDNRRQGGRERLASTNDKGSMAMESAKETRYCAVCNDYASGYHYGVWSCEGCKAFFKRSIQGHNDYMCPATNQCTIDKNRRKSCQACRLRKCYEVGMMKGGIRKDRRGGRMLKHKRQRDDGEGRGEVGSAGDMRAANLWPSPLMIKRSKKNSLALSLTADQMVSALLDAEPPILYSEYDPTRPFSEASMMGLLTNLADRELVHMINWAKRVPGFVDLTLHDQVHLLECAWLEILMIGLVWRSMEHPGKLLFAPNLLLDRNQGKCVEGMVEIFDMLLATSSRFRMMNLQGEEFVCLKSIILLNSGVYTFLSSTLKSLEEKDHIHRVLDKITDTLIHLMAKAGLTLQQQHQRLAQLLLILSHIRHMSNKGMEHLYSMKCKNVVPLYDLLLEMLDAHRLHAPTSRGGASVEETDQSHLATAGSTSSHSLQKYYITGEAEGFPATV
Summary of the method: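 HEC-1 cells, which lack endogenous ER, were lipofectin-transfected with full-length ERα vector, 2ERE-luciferase reporter and pCMV β-gal as internal control. After 6 h the medium was changed to 5% charcoal-dextran-treated calf serum with ligands.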

Estrogen receptor [3] = target: T2, Estrogen receptor; test: Binding affinity to ERalpha assessed as inhibition of steroid receptor coactivator 2 interaction by fluorescence polarization assay
Estrogen receptor [4] = target: T2, Estrogen receptor; test: Binding affinity to ERalpha assessed as inhibition of fluorescein-labeled nuclear receptor domain of steroid receptor coactivator 3 by TR-FRET assay
Summary of the method: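 Fluorescein-SRC-3-NRD (50 nM) was then added for 1 h at room temperature in the dark. Buffer: 20 mM Tris pH 7.5, 0.01% NP40, 50 mM NaCl. SRC-1 Box II peptide served as positive control.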

Estrogen receptor beta [5] = target: T1, Estrogen receptor beta; test: Antagonist activity at ERbeta in human HEC1 cells assessed as inhibition of estrogen-induced transcriptional activity after 24 hrs by reporter gene assay; assay type: functional, cell-based, HEC-1
Estrogen receptor [6] = target: T2, Estrogen receptor; test: Binding affinity to ERalpha assessed as inhibition of steroid receptor coactivator interaction in african green monkey COS7 cells by mammalian 2 hybrid assay; assay type: cell-based, COS-7
[7] = Cytotoxicity against human HEC1 cells assessed as decrease in viable cell count at 20 uM; assay type: cell-based; conditions: hec-1, 20 µM

T1 sequence (Q92731 whole entry, the tested form may be a part): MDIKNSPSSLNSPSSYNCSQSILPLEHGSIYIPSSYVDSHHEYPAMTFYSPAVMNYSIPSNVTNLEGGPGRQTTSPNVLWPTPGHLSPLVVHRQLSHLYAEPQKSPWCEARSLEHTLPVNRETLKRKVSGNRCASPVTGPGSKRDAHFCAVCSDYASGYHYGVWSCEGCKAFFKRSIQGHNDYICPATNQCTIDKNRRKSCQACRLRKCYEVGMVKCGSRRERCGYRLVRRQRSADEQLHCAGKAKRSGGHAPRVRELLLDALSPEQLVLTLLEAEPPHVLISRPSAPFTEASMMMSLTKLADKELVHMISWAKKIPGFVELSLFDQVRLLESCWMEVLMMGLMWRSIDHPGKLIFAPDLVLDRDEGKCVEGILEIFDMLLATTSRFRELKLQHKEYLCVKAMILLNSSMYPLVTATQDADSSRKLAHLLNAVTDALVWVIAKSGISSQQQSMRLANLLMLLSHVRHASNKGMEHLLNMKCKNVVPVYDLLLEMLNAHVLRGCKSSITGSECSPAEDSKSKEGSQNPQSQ

| Ki (Estrogen receptor beta [1]) [µM] | IC50 (Estrogen receptor [2]) [µM] | Ki (Estrogen receptor [3]) [µM] | Ki (Estrogen receptor [4]) [µM] | IC50 (Estrogen receptor beta [5]) [µM] | Compound | IC50 (Estrogen receptor [6]) [µM] | Activity [7] |
| --- | --- | --- | --- | --- | --- | --- | --- |
| > 1000 | – | – | – | > 1000 | CC(C)CCc1cc(NCC(C)C)nc(NCC(C)C)n1 | – | – |
| > 1000 | > 1000 | – | > 1000 | – | CC(C)(C)OC(=O)N(Cc1cccc2ccccc12)c1cc(CCc2ccccc2)nc(NCc2cccc3ccccc23)n1 | – | – |
| > 1000 | 6.9 | – | > 1000 | – | CC(C)CCc1cc(NCC(C)C)nc(OCC(C)C)n1 | – | Active |
| > 1000 | > 1000 | – | > 1000 | – | CC(C)CCc1nc(NCc2cccc3ccccc23)cc(NCC(C)C)n1 | – | – |
| > 1000 | > 1000 | – | > 1000 | – | CC(C)CCc1cc(CCC(C)C)nc(NCc2ccccc2)n1 | – | – |
| > 1000 | > 1000 | – | > 1000 | – | CC(C)COc1cc(OCC(C)C)nc(OCC(C)C)n1 | – | – |
| > 1000 | > 1000 | – | > 1000 | – | CC(C)CCc1cc(OCc2ccccc2)nc(OCc2ccccc2)n1 | – | – |
| > 1000 | > 1000 | – | > 1000 | – | c1ccc(CCc2cc(CCc3ccccc3)nc(NCc3cccc4ccccc34)n2)cc1 | – | – |
| 299 | – | – | – | – | CC(C)CNc1cc(NCC(C)C)nc(NCC(C)C)n1 | – | Active |
| > 1000 | > 1000 | – | > 1000 | – | C(=C\c1cc(OCc2ccccc2)nc(OCc2ccccc2)n1)/c1ccccc1 | – | – |
| > 1000 | 2.1 | – | 5.8 | > 1000 | CC(C)CNc1cc(CCc2ccccc2)nc(NCC(C)C)n1 | – | Active |
| > 1000 | > 1000 | – | > 1000 | – | c1ccc(COc2cc(OCc3ccccc3)nc(OCc3ccccc3)n2)cc1 | – | – |
| > 1000 | > 1000 | – | > 1000 | – | c1ccc(CCc2cc(NCc3cccc4ccccc34)nc(NCc3ccccc3)n2)cc1 | – | – |
| > 1000 | > 1000 | – | > 1000 | – | c1ccc2c(CCc3cc(NCc4cccc5ccccc45)nc(NCc4cccc5ccccc45)n3)cccc2c1 | – | – |
| > 1000 | > 1000 | – | > 1000 | – | c1ccc(CSc2cc(SCc3ccccc3)nc(SCc3ccccc3)n2)cc1 | – | – |
| > 1000 | > 1000 | – | > 1000 | – | CC(C)CCc1cc(NCc2cccc3ccccc23)nc(NCc2ccccc2)n1 | – | – |
| > 1000 | > 1000 | – | > 1000 | – | CC(C)CNc1nc(/C=C/c2ccccc2)cc(/C=C/c2ccccc2)n1 | – | – |
| > 1000 | > 1000 | – | > 1000 | – | c1ccc(CCc2cc(OCc3ccccc3)nc(OCc3ccccc3)n2)cc1 | – | – |
| > 1000 | > 1000 | – | > 1000 | – | C(=C\c1cc(/C=C/c2ccccc2)nc(NCc2ccccc2)n1)/c1ccccc1 | – | – |

Second part, the compound before the results:

| Compound | Ki (Estrogen receptor beta [1]) [µM] | IC50 (Estrogen receptor [2]) [µM] | Ki (Estrogen receptor [3]) [µM] | Ki (Estrogen receptor [4]) [µM] | IC50 (Estrogen receptor beta [5]) [µM] | IC50 (Estrogen receptor [6]) [µM] | Activity [7] |
| --- | --- | --- | --- | --- | --- | --- | --- |
| c1ccc(CCc2cc(NCc3ccccc3)nc(NCc3ccccc3)n2)cc1 | > 1000 | > 1000 | 49 | > 1000 | – | – | – |
| N=C(N)N/N=C/C1=C(Cl)c2ccccc2CC1 | – | – | – | – | – | 5.5 | – |
| CC(C)CNc1nc(CCc2cccc3ccccc23)cc(N(CC(C)C)C(=O)OC(C)(C)C)n1 | > 1000 | > 1000 | – | > 1000 | – | – | – |
| CC(C)CNc1cc(/C=C/c2ccccc2)nc(NCc2ccccc2)n1 | > 1000 | 12 | – | > 1000 | – | – | Active |
| CC(C)CNc1cc(NCc2ccccc2)nc(NCC(C)C)n1 | > 1000 | 9.5 | – | – | > 1000 | – | – |
| CC(C)CCc1cc(NCc2cccc3ccccc23)nc(NCc2cccc3ccccc23)n1 | > 1000 | > 1000 | – | > 1000 | – | – | – |
| CC(C)CCc1cc(NCC(C)C)nc(NCc2ccccc2)n1 | > 1000 | 1.8 | – | 7.9 | – | – | Active |
| CC(C)CNc1nc(CCc2ccccc2)cc(CCc2ccccc2)n1 | > 1000 | > 1000 | – | > 1000 | – | – | – |
| CC(C)CNc1cc(CCc2ccccc2)nc(NCc2cccc3ccccc23)n1 | > 1000 | > 1000 | – | > 1000 | – | – | – |
| CC(C)COc1cc(CCc2ccccc2)nc(OCC(C)C)n1 | > 1000 | > 1000 | – | > 1000 | – | – | – |
| CC(C)COc1cc(/C=C/c2ccccc2)nc(OCC(C)C)n1 | > 1000 | > 1000 | – | > 1000 | – | – | – |
| CC(C)CCc1cc(NCc2ccccc2)nc(NCc2cccc3ccccc23)n1 | > 1000 | > 1000 | – | > 1000 | – | – | – |
| CC(C)CNc1cc(/C=C/c2ccccc2)nc(NCc2cccc3ccccc23)n1 | > 1000 | > 1000 | – | > 1000 | – | – | – |

— ChEMBL document CHEMBL1140106, “Blocking estrogen signaling after the hormone: pyrimidine-core inhibitors of estrogen receptor-coactivator binding” (J Med Chem, 2008)
